Measurements as given in article PMC5604227 (Biochemistry, 2016).
“And” between values parts separate entries of the source, which are not always exact repeats. Equal values may be shown once.

How the values were obtained:
wild-type TSase [1] = molecular target: T1, wild-type TSase (Escherichia coli, UniProt P0A884); set-up: species or system E. coli
In short: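 1H-13C HSQC of wild-type TSase with dUMP bound, U-[2H,13C,15N] ILV-methyl labelled (Ile δ1 only; Leu/Val one methyl protonated). Fraction of the covalently bound state taken from the relative intensities of its assigned resonances. Forward covalent-bond formation rate calculated from that fraction and a prior literature bond-breakage rate (H5 solvent exchange, 0.01 min−1, similar pH and temperature).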

C146S-dUMP complex = C146S-dUMP complex (Escherichia coli, UniProt P0A884, C146S); type: binding, E. coli; conditions: 5 °C
Sequence of C146S-dUMP complex (P0A884 whole entry C146S, one chain of several): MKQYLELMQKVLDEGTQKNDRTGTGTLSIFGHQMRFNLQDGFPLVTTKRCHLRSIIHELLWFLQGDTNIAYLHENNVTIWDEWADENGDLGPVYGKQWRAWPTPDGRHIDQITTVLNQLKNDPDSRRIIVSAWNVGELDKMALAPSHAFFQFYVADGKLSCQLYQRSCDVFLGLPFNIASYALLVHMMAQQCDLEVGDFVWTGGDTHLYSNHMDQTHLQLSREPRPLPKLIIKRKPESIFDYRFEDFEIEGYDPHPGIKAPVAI

C146S TSase [2] = molecular target: T2, C146S TSase (Escherichia coli, UniProt P0A884, C146S); assay: ITC of dUMP binding to C146S TSase; set-up: species or system E. coli
T2 sequence (P0A884 whole entry C146S): as the sequence (P0A884 whole entry C146S, one chain of several) above

[3] = test system: TSase (wild-type and C146S); set-up: species or system E. coli
wild-type TSase [4] = molecular target: T1, wild-type TSase; conditions: ITC; cited from earlier work
C146S TSase [5] = molecular target: T2, C146S TSase; conditions: cited from earlier work
[6] = C146S relative to wild-type, 25 °C

T1 sequence (P0A884 whole entry): as the sequence (P0A884 whole entry C146S, one chain of several) above, with S146C counted along it

For `O=c1[nH]c(=O)n([C@H]2C[C@H](O)[C@@H](COP(=O)(O)O)O2)cc1F` [5F-dUMP], the “population of the minor (covalent) state relative to dUMP complex” value (wild-type TSase [1]; wild-type TSase complex) was “significantly increased”.
In the case of `Cc1nc2ccc(CN(C)c3ccc(C(=O)N[C@@H](CCC(=O)O)C(=O)O)s3)cc2c(=O)[nH]1` [Raltitrexed], the “cooperativity ρ” value (C146S-dUMP complex) is reported as 1.3 ± 0.3.
With `O=c1ccn([C@H]2C[C@H](O)[C@@H](COP(=O)(O)O)O2)c(=O)[nH]1` [dUMP] the “fold weaker dUMP binding” value (C146S TSase [2]; [6]) was 18 fold and 20 fold, the “ΔΔG°bind penalty for formation of the dUMP complex” value (C146S TSase [2]; [6]) was 1.7 kcal/mol and the “change in TΔS° per binding event” value (C146S TSase [2]; C146S vs wild-type) was about 1 kcal/mol. For the same molecule, the “sum of calorimetric TΔΔS° values for both binding events” value (C146S TSase [2]; C146S vs wild-type) was -1.7 kcal/mol, the “fraction of covalently bound state” value (wild-type TSase [1]; wild-type dUMP complex, from resonance intensities) was 19% and ~20% and the “total TΔΔS°conf associated with binding both dUMP molecules” value ([3]; scaled to probes in the dimer, C146S vs wild-type) was -2.08 ± 0.18 kcal/mol. For the same molecule, the “ΔS°conf opposing binding of each dUMP molecule” value ([3]; wild-type TSase) was about 1 kcal/mol, the “change in protonation state on binding (loss of proton per binding event)” value (wild-type TSase [4]) was “less than 0.1 proton” and the “fold weaker KD of C146S for dUMP than wild-type” value (C146S TSase [5]) was about 2 fold.
